TRPC4 PAM = allosteric potentiators of mouse TRPC4 channel. HEK293 TRPC4beta/mu-opioid, DAMGO EC20, Fluo-4 Ca2+ flux; active compounds read high. B-score at 10 µM. 310,000 compounds, 0.42% hits. AID 2227;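 active = B-score of calcium response area above 5 SD of library B-scores, with initial fluorescence ratio within 5 SD of library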;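 note: B-score of integrated fluorescence ratio over time as area under calcium response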
Target sequence (Q9QUQ5 whole entry, looked up): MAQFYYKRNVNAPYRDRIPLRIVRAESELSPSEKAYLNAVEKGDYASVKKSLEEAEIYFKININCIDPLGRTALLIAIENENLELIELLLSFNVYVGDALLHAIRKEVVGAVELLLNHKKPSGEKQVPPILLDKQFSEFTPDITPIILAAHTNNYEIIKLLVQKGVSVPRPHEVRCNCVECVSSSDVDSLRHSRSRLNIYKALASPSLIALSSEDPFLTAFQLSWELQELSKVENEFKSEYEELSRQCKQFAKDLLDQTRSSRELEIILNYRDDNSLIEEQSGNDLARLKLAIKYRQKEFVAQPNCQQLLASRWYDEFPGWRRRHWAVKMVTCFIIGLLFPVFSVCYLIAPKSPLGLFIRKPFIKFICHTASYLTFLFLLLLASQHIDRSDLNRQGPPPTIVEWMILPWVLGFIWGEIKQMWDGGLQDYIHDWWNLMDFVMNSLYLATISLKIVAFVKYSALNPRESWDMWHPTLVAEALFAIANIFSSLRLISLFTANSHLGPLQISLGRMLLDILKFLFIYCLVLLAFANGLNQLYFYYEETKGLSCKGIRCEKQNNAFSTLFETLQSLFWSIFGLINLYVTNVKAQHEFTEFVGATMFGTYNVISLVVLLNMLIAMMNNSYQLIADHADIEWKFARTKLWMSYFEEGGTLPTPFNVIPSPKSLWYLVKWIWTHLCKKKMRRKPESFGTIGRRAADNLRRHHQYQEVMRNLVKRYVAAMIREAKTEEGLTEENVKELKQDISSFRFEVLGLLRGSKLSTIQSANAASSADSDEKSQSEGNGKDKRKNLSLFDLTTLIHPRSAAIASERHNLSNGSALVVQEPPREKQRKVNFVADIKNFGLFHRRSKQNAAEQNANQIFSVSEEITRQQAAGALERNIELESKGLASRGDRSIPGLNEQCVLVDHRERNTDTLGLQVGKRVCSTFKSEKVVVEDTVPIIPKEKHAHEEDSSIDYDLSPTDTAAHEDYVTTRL
TRPC6 activator = activators of mouse TRPC6 channel | HEK293-TRPC6 membrane potential dye fluorescence; active compounds read high | B-score at 10 µM | 310,000 compounds, 0.13% hits | AID 2550;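 active = B-score of the integrated fluorescence ratio above library mean plus 3 SD, and starting fluorescence ratio within library mean plus 5 SD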;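 note: higher score means more depolarization so channel activation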
TRPC6 inh = inhibitors of mouse TRPC6 channel. Q61143. 310,000 compounds, 1.1% hits. B-score at 10 µM. HEK293-TRPC6, membrane potential dye, ACh-evoked depolarization; active compounds read low;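 active = B-score under library mean minus 3 SD, initial fluorescence not abnormally high, positive integrated signal ratio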;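 note: B-score derived from integrated fluorescence ratio over the kinetic read; more negative B-score means stronger inhibition of depolarization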
Platelet DG rel = modulates dense granule release in human platelets. AID 1663. 300,000 compounds, 0.22% hits. inhibition, %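 (compounds screened at 7.5 µM in platelet-rich plasma)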. human platelet-rich plasma, SFLLRN dense granule ATP release, luminescence;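 active = mean replicate score, as percent of positive control, at or above 50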
TRPC4 act = opens the mouse TRPC4 cation channel | HEK293 TRPC4beta/mu-opioid, Fluo4 calcium fluorescence; active compounds read high | 310,000 compounds, 0.49% hits | B-score at 10 µM | Q9QUQ5;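 active = B-score above 5 SD of library B-scores, and initial fluorescence ratio not above library mean plus 5 SD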;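 note: positive B-score marks a calcium rise read as TRPC4 activation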
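Technique: kinetic Fluo4 calcium fluorescence; Test system: TRPC4beta and mu-opioid receptor HEK293 stable cells; Measure: B-scored integrated calcium fluorescence ratio; Benchmarks: low control buffer alone, high control maximal DAMGO; Schedule: 45 min room-temperature Fluo4 loading, 110 s read.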
TRPC4 block = inhibitors of mouse TRPC4 channel. Q9QUQ5. HEK293 TRPC4beta/mu-opioid, DAMGO-evoked Fluo4 calcium flux; active compounds read low. B-score at 10 µM. 300,000 compounds, 0.39% hits;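 active = B-score over 3 SD under the library average, no early fluorescence shift, positive overall ratio signal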
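Material: HEK293 cells with stable TRPC4beta plus mu-opioid receptor expression; probe or stimulus: DAMGO in two steps, submaximal then maximal; technique: Fluo4 calcium fluorescence by kinetic imaging, 5 s 1 Hz baseline; measure: integrated fluorescence ratio relative to baseline, converted to per-well B score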
TRPC4 sel inh 2 = second selectivity test of TRPC6 inhibitors: effect on mouse TRPC4. shares compounds with TRPC6 inh. HEK293 TRPC4/MOR, membrane potential dye fluorescence; channel activated by saturating DAMGO dose. 920 compounds, 42% hits. AID 2776. inhibition, % at 10 µM;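 active = compounds whose fluorescence signal differed from control wells by over 3 SD, either direction, in both duplicate plates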
TRPC4 spec = tests whether TRPC6 inhibitors also affect mouse TRPC4; shares compounds with TRPC6 inh; HEK293 TRPC4/mu-opioid, membrane potential fluorescence; activity change, negative = inhibition, % at 10 µM; 920 compounds, 61% hits; AID 2777;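 active = rise or fall in signal beyond 3 SD of buffer-only wells in both replicate plates, either sign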;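 note: integrated kinetic ratio of fluorescence range over baseline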
HEK293 MPD ctr 2-1 = parental HEK293 nonspecific activity of TRPC6 inhibitors, second screen. shares compounds with TRPC6 inh. parental HEK293 membrane potential dye fluorescence; maximal acetylcholine challenge after compound addition. signal change vs control, % at 10 µM. 920 compounds, 31% hits. AID 2779;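 active = membrane potential signal moving either way by over 3 SD of the maximum-effect control, in both duplicate plates, meaning non-specific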
HEK293 MPD ctr-1 = parental HEK293 nonspecific activity of TRPC6 inhibitors; AID 2780; 920 compounds, 60% hits; parental HEK293 membrane potential dye fluorescence; membrane potential signal change, % at 10 µM; shares compounds with TRPC6 inh;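 active = membrane potential signal shifting up or down by more than 3 SD of buffer-only wells, on both duplicate plates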
HEK293 MPD ctr-2 = parental HEK293 nonspecific activity of TRPC6 modulators; AID 488924; shares compounds with TRPC6 inh; 2,400 compounds, 51% hits; membrane potential dye fluorescence; membrane potential signal change, % at 10 µM;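 active = membrane potential signal moves up or down beyond 5 SD from buffer-only wells, on both duplicate plates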
HEK293 MPD ctr 2-2 = second check of TRPC6 modulator effects in parental HEK293 cells; AID 488926; 2,400 compounds, 14% hits; shares compounds with TRPC6 inh; membrane potential dye fluorescence; after compound, maximal acetylcholine stimulation; inhibition, % at 10 µM;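 active = membrane potential signal drops by more than 5 SD from the mean control signal, in both duplicate plates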;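 note: plate controls were acetylcholine ECmax control wells for no effect and buffer only wells for full effect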
TRPC4 ctr mod = selectivity of TRPC6 modulators against mouse TRPC4. shares compounds with TRPC6 inh. percent change from control (negative = decrease, positive = increase), % at 10 µM. HEK293 TRPC4/mu-opioid, membrane potential fluorescence. 2,400 compounds, 69% hits;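 active = membrane potential signal moved up or down beyond 5 SD of buffer control wells, in both duplicate plates, actives on both sides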;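 note: plate controls were assay buffer wells for no effect and DAMGO maximal-effect wells for full effect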
TRPC4 ctr inh 2 = second selectivity test of TRPC6 modulators against mouse TRPC4 | inhibition, % at 10 µM | AID 488928 | 2,400 compounds, 55% hits | shares compounds with TRPC6 inh | HEK293 TRPC4/mu-opioid, membrane potential dye fluorescence; stimulated with maximal-effect DAMGO;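 active = drop in membrane potential signal beyond 5 SD of the control wells in both duplicate plates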;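 note: TRPC4 counter screen for TRPC6 hits run under conditions tuned for TRPC6 not TRPC4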
TRPC6 block conf = mouse TRPC6 inhibitor confirmation; HEK293-TRPC6, membrane potential dye, ACh-evoked depolarization; 3,300 compounds, 43% hits; AID 488960; inhibition, % at 10 µM; shares compounds with TRPC6 inh;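 active = fluorescence ratio falls more than 5 SD below the full-stimulation control mean, in both duplicate runs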;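 note: integrated fluorescence ratio of peak minus minimum over baseline after agonist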
TRPC6 act confirm = confirmation of mouse TRPC6 activators. shares compounds with TRPC6 inh. HEK293-TRPC6 membrane potential dye fluorescence, FDSS. activation, % at 10 µM. 2,800 compounds, 11% hits;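 active = ratio signal rise beyond 5 SD above unstimulated control wells' mean, seen in both duplicate runs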;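 note: plate controls were buffer EC0 wells for no effect and acetylcholine ECmax response for full effect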
* marks the source's active call; other numbers are inactive results; i = inactive; / = no result shown; + = active, no number. Only some compounds are listed: those with a hit (about 2.5% of all), similar ones and a draw of the others.

SMILES	TRPC4 PAM	TRPC6 activator	TRPC6 inh	Platelet DG rel	TRPC4 act	TRPC4 block	HEK293 MPD ctr-2	HEK293 MPD ctr 2-2	TRPC4 ctr mod	TRPC4 ctr inh 2	TRPC6 block conf	TRPC6 act confirm	others
CCn1cc(C(=O)OCC(=O)N(C)C2CCS(=O)(=O)C2)c(=O)c2ccc(C)nc21 (stereo unspecified)	i	i	-5.4*	-4	i	i	-269%*	i	-54%*	i	60%*	i
CCN(Cc1cc(=O)n2ccsc2n1)Cc1nc2ccccc2c(=O)[nH]1	i	i	i	1	i	i	/	/	/	/	/	/
O=C(c1cccc(S(=O)(=O)Nc2ccccc2F)c1)N1CCN(c2ccccc2F)CC1	i	i	-6.5*	-11	i	i	i	i	i	i	64%*	/
COc1ccc(/C(C)=N/NC2=NCCN2)cc1Cl	i	i	i	3	i	i	/	/	/	/	/	/
O=C(CN1CCCC1)N1CCCc2c1c(=O)oc1ccc(OCc3ccccc3)cc21	i	i	-6.5*	2	i	i	i	i	i	70%*	i	i
c1ccc(Nc2nc(N3CCCCC3)nc(N3CCNCC3)n2)cc1	30*	i	-5.6*	2	i	i	i	i	14%*	58%*	55%*	/
CCOC(=O)N1CCN(C(=O)c2cccc(S(=O)(=O)Nc3ccc(Br)cc3)c2)CC1	i	i	-9*	-1	i	i	/	/	/	/	i	/	TRPC4 sel inh 2=i;TRPC4 spec=i;HEK293 MPD ctr 2-1=252%*;HEK293 MPD ctr-1=i
Cc1scc2c1N(C(=O)CN1CCN(C)CC1)c1ccccc1NC2=O	i	i	-6.5*	-3	i	i	i	86%*	i	i	78%*	i
CN(c1ccccc1)S(=O)(=O)c1cccc(C(=O)N2CCN(c3ccccn3)CC2)c1	i	12*	-7.2*	0	i	i	144%*	i	38%*	i	64%*	94%*
CCCCC1(C)OC(=O)C(=Cc2ccc(N(CC)CC)cc2)C(=O)O1 (stereo unspecified)	i	36*	i	5	i	i	+	i	186%*	i	i	368%*
CCOc1ccccc1NC(=O)COC(=O)CCOc1cc(C)ccc1C	i	i	i	24	i	i	/	/	/	/	/	/
Fc1ccc(Nc2nnc(C(F)(F)F)s2)cc1Cl	i	i	-8.8*	0	i	i	/	/	/	/	61%*	i	TRPC4 sel inh 2=i;TRPC4 spec=i;HEK293 MPD ctr 2-1=i;HEK293 MPD ctr-1=i
CCCc1cc(C(=O)N2CCN(c3ccc(C(F)(F)F)cn3)CC2)sc1C	i	i	i	-25	i	i	/	/	/	/	/	/
Cc1ccc(C)c(C(=O)c2c(C)nc3sccn23)c1	i	i	-6.1*	/	i	i	i	i	10%*	i	i	i
CCN(CC)CCN(C(=O)C1=COCCO1)c1nc2c(OC)ccc(OC)c2s1	i	i	-5.4*	-5	i	i	-104%*	i	-26%*	69%*	i	i
COc1ccc2c(c1)-c1c(ssc1=S)C(C)(C)N2	i	i	-5.6*	-5	i	i	-164%*	i	-33%*	60%*	46%*	i
OC(CNCC1CCCO1)Cn1c2ccc(Cl)cc2c2cc(Cl)ccc21 (stereo unspecified)	i	i	i	-4	i	i	/	/	/	/	/	/
Cn1c(=O)c2c(nc(N3CCOCC3)n2CC(=O)C23CC4CC(CC(C4)C2)C3)n(C)c1=O	i	i	i	10	i	i	/	/	/	/	/	/
COc1ccc(N2CCN(c3cc(C)nc4ccc(OC)cc34)CC2)cc1	i	i	-5.6*	-8	i	i	-228%*	i	-42%*	65%*	62%*	i
CC(C)(C)c1ccc(OCCCNC2CCCC2)cc1	i	i	-5.8*	6	i	i	209%*	62%*	47%*	40%*	66%*	/
COc1ccc(/C=C/CN2CCCC(CCC(=O)NCc3ccc(F)c(F)c3)C2)cc1 (stereo unspecified)	i	i	-7.4*	9	i	i	/	/	/	/	i	i	TRPC4 sel inh 2=48%*;TRPC4 spec=0.3%*;HEK293 MPD ctr 2-1=i;HEK293 MPD ctr-1=7.4%*
O=[N+]([O-])c1ccccc1CCc1cnc(Cl)s1	i	i	i	6	i	i	/	/	/	/	/	/
Cc1ccc(S(=O)(=O)NC(=O)c2cc(C)n(C3CC3)c2C)cc1	i	i	i	-4	i	i	/	/	/	/	/	/
Cc1ccc(NC(=O)C(NC2CCCC2)c2ccccc2)cc1Cl (stereo unspecified)	i	i	i	1	i	i	/	/	/	/	/	/
Fc1ccc(N/N=C/C=C/c2ccccc2)c(F)c1	i	i	i	12	i	i	/	/	/	/	/	/
CC(=O)Nc1c(-c2cc(=O)oc3cc(C)ccc23)oc2ccccc12	i	i	i	3	i	i	/	/	/	/	/	/

Screens as filed in PubChem BioAssay.
